Key:
[1] = biological target: T1, Glycylpeptide N-tetradecanoyltransferase (Plasmodium falciparum (isolate 3D7), UniProt Q8ILW6); assay: Inhibition of Plasmodium falciparum N-myristoyltransferase by CPM fluorescence assay
T1 sequence (Q8ILW6 whole entry): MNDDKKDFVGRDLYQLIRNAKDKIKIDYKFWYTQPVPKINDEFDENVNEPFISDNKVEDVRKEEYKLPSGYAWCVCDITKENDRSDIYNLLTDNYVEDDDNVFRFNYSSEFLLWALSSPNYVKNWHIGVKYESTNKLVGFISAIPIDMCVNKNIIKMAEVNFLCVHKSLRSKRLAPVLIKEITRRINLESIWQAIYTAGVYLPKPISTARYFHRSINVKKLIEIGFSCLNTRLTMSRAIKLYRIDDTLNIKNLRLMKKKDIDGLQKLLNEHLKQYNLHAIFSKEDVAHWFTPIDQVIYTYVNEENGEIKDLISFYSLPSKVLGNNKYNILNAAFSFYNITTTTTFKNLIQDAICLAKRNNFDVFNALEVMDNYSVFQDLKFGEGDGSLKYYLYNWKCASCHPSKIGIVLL
How it was run: (§1)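 IC50 values (mean of two or more determinations) were converted to Ki by Cheng–Prusoff using substrate concentration and Km. For PfNMT, Km was 3.64 μM and substrate was 4.00 μM. The human enzyme values refer to HsNMT1.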

[2] = Inhibition of Plasmodium vivax N-myristoyltransferase by CPM fluorescence assay; how it was run: as §1
[3] = Inhibition of human N-myristoyltransferase using H-Gly-Ser-Asn-Lys-Ser-Lys-Pro-Lys-NH2 as substrate by CPM fluorescence assay; how it was run: as §1
Plasmodium falciparum [4] = assay: Antimicrobial activity against blood-stage Plasmodium falciparum NF54 assessed as inhibition of [3H]hypoxanthine incorporation after 48 hrs by liquid scintillation counting; format: functional, organism-based
How it was run: (§2)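 Modified Desjardins method. Drug was serially diluted 2-fold, and infected blood was added at 0.3% parasitemia and 2.5% hematocrit. Uninfected blood and drug-free wells served as controls. Plates were held at 37 °C under 93% N2, 4% CO2, 3% O2. After 48 h, [3H]hypoxanthine (0.5 μCi/well) was added for a further 24 h, then cells were harvested and scintillation counted. Counts were taken as % of untreated controls, with IC50 by logit regression.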

Plasmodium falciparum [5] = assay: Antimicrobial activity against blood-stage Plasmodium falciparum 3D7 assessed as inhibition of [3H]hypoxanthine incorporation after 48 hrs by liquid scintillation counting; format: functional, organism-based
Plasmodium berghei = assay: Antimicrobial activity against Plasmodium berghei sporozoites infected in 12 hrs compound pretreated human HepG2 cells assessed as reduction in viability of exoerythrocytic forms measured after 48 hrs of incubation by luciferase bioluminescence assay; format: functional, organism-based
How it was run: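 HepG2-A16-CD81EGFP cells expressing GFP-CD81 were grown in DMEM with 10% FCS, glutamine and penicillin/streptomycin at 37 °C, 5% CO2. They were seeded at 3000 cells/well 24 h before infection. Cells were pretreated 12 h with a 12-point dilution series, then infected with luciferase-expressing P. berghei sporozoites (1000/well). Exoerythrocytic form viability was read by bioluminescence after 48 h. EC50 came from a four-parameter variable-slope fit, mean of two determinations.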

Plasmodium falciparum [6] = assay: Antimicrobial activity against blood-stage Plasmodium falciparum Dd2 assessed as inhibition of [3H]hypoxanthine incorporation after 48 hrs by liquid scintillation counting; format: functional; how it was run: as §2
Plasmodium falciparum [7] = assay: Antimicrobial activity against blood-stage Plasmodium falciparum K1 assessed as inhibition of [3H]hypoxanthine incorporation after 48 hrs by liquid scintillation counting; format: functional, organism-based; how it was run: as §2
Plasmodium falciparum [8] = assay: Antimicrobial activity against late stage trophozoite form of Plasmodium falciparum 3D7 infected in RBCs after 48 hrs by SYBR green viability assay; format: functional, organism-based; details: 3D7, 96 h, in the assay text read “after 96 hrs” for “after 48 hrs”
How it was run: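 Synchronous 3D7 late trophozoites (33–36 h) were used at 0.1–0.2% parasitemia and 2% hematocrit in washed, buffy-coat-free RBCs, in RPMI 1640 with Albumax, gentamycin and L-glutamine. Seven dilutions from 10.0 to 0.014 μM were run in duplicate at 37 °C under 5% CO2, 5% O2, 90% N2. Drug was replaced at 48 h and incubation continued to 96 h. Read-out was SYBR Green I in saponin/Triton lysis buffer, then fluorescence converted to % growth.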

[9] = Aqueous solubility of the compound; format: physicochemical
[10] = Selectivity ratio of LD50 for human HepG2 cells to EC50 for blood-stage Plasmodium falciparum Dd2; format: ADME, cell-based; details: read-out: Ratio LD50/EC50
Plasmodium falciparum [11] = assay: Ratio of EC50 for blood-stage Plasmodium falciparum Dd2 to EC50 for blood-stage Plasmodium falciparum NF54; format: functional
[12] = Selectivity ratio of Ki for human N-myristoyltransferase to Ki for Plasmodium vivax N-myristoyltransferase
[13] = Selectivity ratio of LD50 for human HepG2 cells to EC50 for blood-stage Plasmodium falciparum K1; format: ADME, cell-based; details: read-out: Ratio LD50/EC50
[14] = Selectivity ratio of LD50 for human HepG2 cells to EC50 for blood-stage Plasmodium falciparum NF54; format: ADME, cell-based; details: read-out: Ratio LD50/EC50
[15] = Selectivity ratio of LD50 for human HepG2 cells to EC50 for blood-stage Plasmodium falciparum 3D7; format: ADME, cell-based; details: read-out: Ratio LD50/EC50
[16] = Cytotoxicity against human HepG2 cells after 72 hrs by MTS assay; format: cell-based; details: read-out: LD50
How it was run: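 HepG2 cells grown in DMEM with 10% FBS and penicillin/streptomycin, 37 °C, 5% CO2, seeded at 5000 cells/well. Seven-point dilution series in medium from a 50 mM DMSO stock; DMSO/medium and puromycin control wells. Incubated 72 h, then MTS/PMS added for 4 h and read at 490 nm. LD50 by nonlinear regression, mean of six determinations.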

[17] = Selectivity ratio of Ki for human N-myristoyltransferase to Ki for Plasmodium falciparum N-myristoyltransferase

| SMILES | Ki [1] [nM] | Ki [3] [nM] | Ki [2] [nM] | EC50 (Plasmodium falciparum [8]) [nM] | further results |
| --- | --- | --- | --- | --- | --- |
| c1ccc(Cc2nc(-c3sc4ccccc4c3OC3CCNCC3)no2)cc1 | 120 | 1190 | 13 |  |  |
| CCN(CC)CCCC(C)Nc1ccnc2cc(Cl)ccc12 (configuration not stated) [CHLOROQUINE] |  |  |  |  | EC50 (Plasmodium falciparum [4]): 13 nM; EC50 (Plasmodium falciparum [5]): 6 nM; EC50 (Plasmodium berghei): > 10000 nM; EC50 (Plasmodium falciparum [6]): 328 nM; EC50 (Plasmodium falciparum [7]): 255 nM |
| COc1cc(Cc2noc(-c3sc4ccccc4c3OC3CCNCC3)n2)cc(OC)c1 | 15 | 207 | 5 | 2490 |  |
| c1ccc(C2(c3nnc(-c4sc5ccccc5c4OC4CCNCC4)o3)CC2)cc1 | 98 | 976 | 34 |  |  |
| CC(C)(c1ccccc1)c1nnc(-c2sc3ccccc3c2OC2CCNCC2)o1 | 152 | 1550 | 32 |  |  |
| Clc1cccc(Cc2noc(-c3sc4ccccc4c3OC3CCNCC3)n2)c1 | 163 | 871 | 58 | 1210 |  |
| Cc1nn(C)c(C)c1Cc1nnc(-c2sc3ccccc3c2OC2CCNCC2)o1 | 8 | 60 | 2 | 302 | solubility [9]: > 8 mM; selectivity ratio [10]: 14; EC50 (Plasmodium falciparum [4]): 232 nM; EC50 (Plasmodium falciparum [5]): 302 nM; Ratio EC50 (Plasmodium falciparum [11]): <4; EC50 (Plasmodium berghei): 372 nM; Ratio Ki [12]: 30; IC50 [1]: 17 nM; EC50 (Plasmodium falciparum [6]): 916 nM; EC50 (Plasmodium falciparum [7]): 339 nM; selectivity ratio [13]: ≤ 40; selectivity ratio [14]: ≤ 40; selectivity ratio [15]: ≤ 40; CC50 at 72 h [16]: 12300 nM; Ratio Ki [17]: 8 |
| COc1cccc(Cc2noc(-c3sc4ccccc4c3OC3CCNCC3)n2)c1 | 51 | 192 | 8 | 1450 |  |
| c1ccc(C(c2ccccc2)c2nnc(-c3sc4ccccc4c3OC3CCNCC3)o2)cc1 | 465 | 1920 | 142 |  |  |
| COC(c1ccccc1)c1nnc(-c2sc3ccccc3c2OC2CCNCC2)o1 (racemic) | 212 | 3950 | 81 |  |  |
| Cc1n[nH]c(C)c1Cc1nnc(-c2sc3ccccc3c2OC2CCNCC2)o1 | 55 | 1540 | 75 | 2010 | Ratio Ki [17]: 30 |
| OC(c1ccccc1)c1nnc(-c2sc3ccccc3c2OC2CCNCC2)o1 (racemic) | 125 | 2450 | 35 | 7340 |  |
| COc1cc(Cc2nc(-c3sc4ccccc4c3OC3CCNCC3)no2)cc(OC)c1 | 15 | 50 | 8 | 3500 |  |
| Cc1noc(C)c1Cc1nnc(-c2sc3ccccc3c2OC2CCNCC2)o1 | 113 | 1050 | 38 | 5020 | Ratio Ki [17]: 8 |
| Cc1noc(C)c1CCc1nnc(-c2sc3ccccc3c2OC2CCNCC2)o1 | 186 | 709 | 47 |  |  |
| O=C1C(O)=C([C@H]2CC[C@H](c3ccc(Cl)cc3)CC2)C(=O)c2ccccc21 [ATOVAQUONE] |  |  |  |  | EC50 (Plasmodium berghei): 0.5 nM; CC50 at 72 h [16]: > 10000 nM |
| COc1cccc(CCOC(=O)c2sc3ccccc3c2OC2CCNCC2)c1 | 120 | 2200 | 59 | 4200 |  |
| COc1cc(CCOC(=O)c2sc3ccccc3c2OC2CCNCC2)cc(OC)c1 | 26 | 31 | 9 | 1410 |  |
| COc1cccc(Cc2nnc(-c3sc4ccccc4c3OC3CCNCC3)o2)c1 | 33 | 428 | 18 | 5500 | Ratio Ki [12]: 24; Ratio Ki [17]: 13 |
| COc1cccc(Cc2nc(-c3sc4ccccc4c3OC3CCNCC3)no2)c1 | 50 | 100 | 6 | 3260 |  |
| Cc1n[nH]c(C)c1CCc1nnc(-c2sc3ccccc3c2OC2CCNCC2)o1 | 226 | 2250 |  |  |  |
| Cc1nn(C)c(C)c1CCc1nnc(-c2sc3ccccc3c2OC2CCNCC2)o1 | 124 | 824 | 32 |  |  |
| FC(F)(c1ccccc1)c1nnc(-c2sc3ccccc3c2OC2CCNCC2)o1 | 391 | 2770 | 182 |  |  |
| CC(c1ccccc1)c1nnc(-c2sc3ccccc3c2OC2CCNCC2)o1 (racemic) | 334 | 2070 | 77 |  |  |

The next lines start with results.

| Ki [1] [nM] | Ki [3] [nM] | SMILES | Ki [2] [nM] | EC50 (Plasmodium falciparum [8]) [nM] | further results |
| --- | --- | --- | --- | --- | --- |
| 247 | 1540 | c1ccc(CCc2noc(-c3sc4ccccc4c3OC3CCNCC3)n2)cc1 | 57 | 3790 |  |
| 77 | 1370 | c1ccc(Cc2nnc(-c3sc4ccccc4c3OC3CCNCC3)o2)cc1 | 39 | 9500 |  |
| 71 | 788 | c1ccc(Cc2noc(-c3sc4ccccc4c3OC3CCNCC3)n2)cc1 | 16 | 2300 |  |
| > 10000 | > 100000 | O=C(NCCCc1ccccc1)c1sc2ccccc2c1OC1CCNCC1 | 2530 |  |  |
| > 10000 | > 100000 | O=C(NCCc1ccccc1)c1sc2ccccc2c1OC1CCNCC1 | 3780 |  |  |
| 677 | 10400 | O=C(OCCc1ccccc1)c1sc2ccccc2c1OC1CCNCC1 | 72 | 5600 |  |
| 1130 | 1870 | O=C(OCCOc1ccccc1)c1sc2ccccc2c1OC1CCNCC1 | 123 |  |  |
| 270 | 893 | c1ccc(Cc2n[nH]c(-c3sc4ccccc4c3OC3CCNCC3)n2)cc1 | 71 |  |  |
| 3970 | 1160 | O=C(OCCCc1ccccc1)c1sc2ccccc2c1OC1CCNCC1 | 66 |  |  |
| > 10000 | > 100000 | O=C(NCCOc1ccccc1)c1sc2ccccc2c1OC1CCNCC1 | 2210 |  |  |

Source: ChEMBL document CHEMBL3232848, “Design and synthesis of high affinity inhibitors of Plasmodium falciparum and Plasmodium vivax N-myristoyltransferases directed by ligand efficiency dependent lipophilicity (LELP)” (J Med Chem, 2014)
